Reference: ChEMBL document CHEMBL4513216, “Probing the Open Global Health Chemical Diversity Library for Multistage-Active Starting Points for Next-Generation Antimalarials” (ACS Infect Dis, 2020)

experiment: Toxicity liver stage against HepG2, at 10uM; format: cell-based; parameters: test concentration 10 uM, cell line HepG2-A16-CD81EGFP; conditions: human, HepG2-A16-CD81EGFP cells; read-out: INHIBITION
How it was run: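 Uninfected HepG2-A16-CD81EGFP cells, 3 × 10^3 per well, 1536-well, plated on prespotted compound at 10 μM final, parasite-free screening media added to match infected plates; puromycin 10 μM positive, DMSO 0.5% negative; run in parallel with 48 h PbLuc assay at 37 °C, 5% CO2; viability by CellTiter-Glo luminescence, normalized to controls.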

| Compound | cytotoxicity at 10 µM [%] |
| --- | --- |
| Cc1cnn(CC(C)NCc2ccc(OCc3noc(C)n3)cc2)c1 (stereo unspecified) | 1.16 |
| CC(C1CCN(Cc2ccc(N(C)C)nc2)CC1)N(C)C (stereo unspecified) | -1.75 |
| O=C(Nc1cn[nH]c1)N(CCO)C1CCc2ccccc21 (stereo unspecified) | -8.74 |
| CC(C)N1CCC(c2nccnc2Nc2ncccn2)CC1 | -23.7 |
| CN(C)C(=O)N1CCn2c(Cn3cccn3)cnc2C1 | -76.7 |
| COc1ccc(-c2cc(N)on2)cc1 | -12.8 |
| CN(Cc1ccc2c(c1)OCO2)C(=O)c1ccc(=O)n(C)c1 | -9.17 |
| CCCc1n[nH]c(C2CN(C(=O)Cn3ccccc3=O)CCO2)n1 (stereo unspecified) | -1.33 |
| CN(C)CCN1C(=O)CCC12CCN(Cc1cccs1)CC2 | 3.88 |
| CN(Cc1nccn1C)c1nccc(N2CCCC(O)C2)n1 (stereo unspecified) | -8.29 |
| NC(=O)CN(Cc1ncc(-c2ccccc2)o1)C1CCCC1 | -4.3 |
| CC(c1ccncc1)n1cc2nc(N(C)C)[nH]cc-2c1=O (stereo unspecified) | -3.64 |
| CCn1cnnc1C1CCN(C(=O)c2cc(C)n(CC)c2C)CC1 | -6.08 |
| CCS(=O)(=O)CCCN1CCSCC1c1ccc(Cl)cc1 (stereo unspecified) | -5.05 |
| CCc1cn[nH]c1C1CCCN(C(=O)c2cc(C(C)C)on2)C1 (stereo unspecified) | -8.6 |
| CNC(=O)c1cccnc1N1CCC(OCc2ccccc2)CC1 | 2.49 |
| Cc1ccc(N2C[C@H](C(=O)N3CCOCC3)[C@@H]3CCO[C@@H]3C2)nn1 | -66.8 |
| COc1c(CNCc2cccnc2OC2CCCC2)c(C)nn1C | -2.01 |
| CNC(=O)c1nc2c(s1)CCN(C(=O)c1ccc(OC)cc1)CC2 | 0.428 |
| Cc1nc(C)n(C2CCCN(C(=O)CCOc3cccc(F)c3)C2)n1 (stereo unspecified) | -1.79 |
| CNS(=O)(=O)c1ccc(CNC(=O)C2CN(C)CCO2)cc1 (stereo unspecified) | -14.1 |
| CCn1c(CC2CCN(S(=O)(=O)Cc3ccccc3)CC2)nn(C)c1=O | -2.43 |
| CCc1n[nH]c(C2CN(C(=O)c3cc(C4CC4)on3)CCO2)n1 (stereo unspecified) | -6.43 |

| Compound | cytotoxicity at 10 µM [%] |
| --- | --- |
| C[C@@H]1CN(CCC(=O)NCc2ccccc2Cl)C[C@@]1(O)C1CC1 | 2.75 |
| COc1ccc(-c2cc3nc(CCNC(=O)C4CC4)nn3cn2)cc1 | 8.38 |
| CC(C)(C)c1ccc(C2(C(=O)NCCS(N)(=O)=O)CC2)cc1 | 0.515 |
| Cc1cccc(CN2CCc3c(nc(N4CCC(C)CC4)[nH]c3=O)C2)n1 | -1.75 |
| O=C(c1onc2ccccc12)N1CCC2(CCCNC2)C1 (stereo unspecified) | -1.05 |
| Cc1noc(OCCOc2ccc(C#N)cc2)n1 | 0.00742 |
| O=C(O)C[C@@H]1CCN(C(=O)c2cccs2)C[C@@H]1CCN1CCCCC1 | 2.4 |
| COc1ccc(CN2CCC(c3nccnc3-n3ccnc3)CC2)cc1 | -27.4 |
| CC(=O)N1CCC2(CCN(CC3CCOC3)C2)CC1 (stereo unspecified) | -95 |
| CCN(CC)C(=O)Nc1cccc(Oc2ccccn2)c1 | 8.12 |
| NC(=O)c1ccc(CNC(=O)Nc2cn[nH]c2)cc1 | -20.4 |
| CC(=O)N1CCc2cc(Cl)cc(Cl)c2C1 | 11.2 |
| COCC(=O)N1CCCC2(CCN(c3ccsc3)C2=O)C1 (stereo unspecified) | 6.66 |
| CC(=O)c1c(F)cccc1NC1CCN(C(=O)C2CCCCC2)CC1 | 20.7 |
| CNC(=O)Cn1cc(Nc2cccc(F)c2C#N)cn1 | 6.64 |
| Cc1[nH]/c(=N/C(=O)Cn2nc(N3CCOCC3)ccc2=O)sc1C | 1.81 |
| CN1CCC(Cc2cncc(-c3ccccc3C(=O)O)n2)C1 (stereo unspecified) | -7.19 |
| CCc1n[nH]c(C2CN(C(=O)c3nc(C)n4ccccc34)CCO2)n1 (stereo unspecified) | -11.2 |
| Cc1ccc(S(=O)(=O)N2CCOc3ccccc32)cc1C(=O)O | -0.524 |
| CCOc1cc2c(cc1CNC(Cc1cccs1)c1nccs1)OCO2 (stereo unspecified) | 7.15 |
| CC(C)(C)c1ncc2c(n1)CN(C(=O)c1ccncc1)C2 | -12.5 |
| Cc1cc(CN2CCC(CNS(=O)(=O)c3ccccc3F)CC2)c(C)o1 | 5.48 |
| Cc1nnc2n1CCN(Cc1csc(COc3ccccc3)n1)C2 | -14.3 |

| Compound | cytotoxicity at 10 µM [%] |
| --- | --- |
| COc1cccc(C(=O)NCC2CCN(C(=O)c3ccoc3)CC2)c1 | 15.9 |
| CCCc1nc(C(=O)N2CCN(S(=O)(=O)CC)CC2)cs1 | -14.5 |
| O=C(N1CCCCC1)N1CCCC(c2ncncc2-c2ccncc2)C1 (stereo unspecified) | -32.1 |
| Cc1nc(NCC2CC2)nc2c1COCC21CCN(C(=O)NC(C)C)C1 (stereo unspecified) | -83.2 |
| COc1cc2c(nn1)CCN(Cc1nnc(Cc3ccccc3)o1)C2 | 4.25 |
| Cc1ccsc1C(=O)NC1CCN(c2cnn(C)c2)C1=O (stereo unspecified) | -7.11 |
| CSCCc1c(-c2ccccc2)ncn1[C@H]1C[C@@H](C(=O)O)N(C)C1 | 0.471 |
| COc1cncc(-n2ccnc2-c2ccc(C(=O)O)s2)c1 | 0.571 |
| CCn1c(CN2CCCC(O)(c3ccc(F)cc3)CC2)cnc1SC (stereo unspecified) | -0.466 |
| CC(C)N(C)Cc1cnc2n1CCN(S(=O)(=O)c1ccccc1)C2 | -1.72 |
| COc1ccccc1CNC(=O)COc1ccc2c(c1)OCC2O (stereo unspecified) | -3.75 |
| CN1CCC(N(C)C(=O)CSc2ccc(F)c(F)c2)C1=O (stereo unspecified) | -5.89 |
| Cc1ccsc1C(=O)N1CCC2(CC(C(=O)N(C)C(C)C)=NO2)C1 (stereo unspecified) | -126 |
| O=C1CSC(c2ccc3c(c2)OCO3)c2cnn(C3CCCCC3)c2N1 (stereo unspecified) | -6.06 |
| O=C(Cn1cnnn1)N1CCCCC1Cn1cccn1 (stereo unspecified) | -9.24 |
| CN1CCN([C@@H]2CN(C(=O)c3ccsc3)[C@@H]3CCCO[C@H]23)CC1 | 6.74 |
| CC(=O)NCC(=O)N1CCOC2(CCCN(c3cccnc3)C2)C1 (stereo unspecified) | -12.8 |
| COCCN1CCO[C@H]2CN(C(=O)c3ccncc3F)C[C@H]21 | -141 |
| CCc1nc(NC(=O)NCCc2cscn2)nn1C | 2.31 |
| Cc1ccccc1N1CCCN(C(=O)CCc2cccnc2)CC1 | -9.2 |
| Cc1noc(OCc2ccc(C#N)cc2)n1 | -10.2 |
| CC(=O)C1(c2ccccc2)CCN(C(=O)C2CNCCO2)CC1 (stereo unspecified) | -3.73 |
| CC(CC#N)NC(=O)c1cc(Br)c2c(c1)OCCO2 (stereo unspecified) | 5.56 |

| Compound | cytotoxicity at 10 µM [%] |
| --- | --- |
| CC[C@@]1(O)CCN(C(=O)c2ccoc2)C[C@H]1O | 4.63 |
| CCCn1nc(C)c(CNC(=O)C2COc3c(cccc3OC)C2)c1C (stereo unspecified) | -11.8 |
| COCCNC(=O)NCC(C)c1ccccc1OC (stereo unspecified) | 0.284 |
| Cc1ccc(C)c2c(=O)cc(CN3CC[C@@H](N)[C@H](O)C3)[nH]c12 | 8.24 |
| CS(=O)(=O)N1CCN(c2ccc(Nc3ccccn3)nn2)CC1 | -6.01 |
| CN(CCc1nc2ccccc2c(=O)[nH]1)CCC(F)(F)F | -2.27 |
| O=C(O)C1(n2ccnc2)CCN(Cc2ccc3occc3c2)CC1 | -4.31 |
| CC(C)(O)CN1CCN(C(=O)c2sccc2C#N)CC1 | -7.3 |
| O=S(=O)(c1cccc(F)c1)N1C[C@@H]2COC[C@]2(COCC2CC2)C1 | 12.5 |
| Cc1cc(C)n(C2CN(CC(=O)NC3CCOCC3)C2)n1 | -3.92 |
| CCN(CC)S(=O)(=O)N1CCCC(c2ncc3c(n2)CCN(C)C3)C1 (stereo unspecified) | 3.77 |
| O=C(c1cc[nH]c(=O)c1)N1CCn2c(nnc2-c2ccccc2)C1 | -4.71 |
| O=C(Cn1cc(Cl)cn1)N1CCCC(c2ccn[nH]2)C1 (stereo unspecified) | -22.5 |
| Cc1cc(C)c2nc(CN3CC[C@@H](O)C3)cc(O)c2c1 | -6.23 |
| CCn1c(N)nc2cc(C(=O)N3Cc4ccccc4C3)cnc21 | -8.51 |
| Cc1ccc(C(C(=O)NCCc2nc(C)cc(C)n2)N(C)C)cc1 (stereo unspecified) | -1.3 |
| Cc1noc(C)c1CN1CCc2ncnc(-c3cnn(C)c3)c2CC1 | -98.4 |
| COc1c(CNC2CCCOc3ccccc32)c(C(C)C)nn1C (stereo unspecified) | -3.48 |
| COc1ccc(COCC(O)CNC(=O)c2ccc(C)c(F)c2)cc1 (stereo unspecified) | -0.584 |
| CCc1nc(CN2CCCC(N(C)Cc3nc(C)c(C)o3)C2)no1 (stereo unspecified) | -16.5 |
| O=C1N(CCC2CCCCC2)CCCC1(O)CNCCc1ccccc1 (stereo unspecified) | -8.92 |
| CN1CCN(S(=O)(=O)NCC2COc3ccccc3C2)CC1 (stereo unspecified) | -3.33 |
| CCc1nnc2n1CCN(C(=O)c1cc3c(F)cccc3[nH]1)C2 | 6.41 |

| Compound | cytotoxicity at 10 µM [%] |
| --- | --- |
| CCc1nnc(SCC(=O)N2C[C@H]3CC[C@@H](C2)N(CC=C(C)C)C3)[nH]1 | -6.18 |
| Cc1nc(CN2CCCC2c2ccsc2)nc2ccccc12 (stereo unspecified) | 0.89 |
| N#Cc1ccccc1C(=O)N1C[C@@H](CN2CCCCC2)[C@@H](CO)C1 | -0.165 |
| NC(=O)[C@H]1CCCN(c2nccc(-c3c[nH]nc3-c3cccnc3)n2)C1 | -5.89 |
| Cc1cnc2c(c1)N(C(=O)c1ccc(=O)n(C)c1)CCO2 | 0.965 |
| CC(C)(C)NC(=O)CN1CCCN(c2ccc(C#N)cn2)CC1 | -4.31 |
| COc1ncc(CN(C)C2CCN(C(C)C)CC2)cn1 | 5.15 |
| O=C(NCC(F)F)c1cnc(C2CCCN2)cn1 (stereo unspecified) | 0.13 |
| CN(C)C(=O)N1CC(=O)NCC12CCN(C(=O)c1ccco1)C2 (stereo unspecified) | -0.125 |
| COCCN1CCc2c(cnc(-c3ccccc3)c2C(=O)O)C1 | 2.24 |
| CCC(C)NC(=O)c1nnn(-c2ccc(Br)cc2)n1 (stereo unspecified) | 5.81 |
| NC(=O)C1CCN(C(=O)NC2CCN(CC3CCCC3)C2)CC1 (stereo unspecified) | 13 |
| O=C(c1cccc2ccnn12)N1CCC[C@H]1CN1CCCC1 | -144 |
| CCc1cc(CN(Cc2cccnc2)C2CN3CCC2CC3)on1 (stereo unspecified) | 2.09 |
| c1csc(-c2noc(CN3CCCC3Cn3cccn3)n2)c1 (stereo unspecified) | -12.7 |
| Cc1cnn(C(C)C2CC2)c1NC(=O)c1ccco1 (stereo unspecified) | -1.19 |
| Cc1cc(C(=O)N2CCc3nc(N4CCCC4)nc(C)c3CC2)c(C)o1 | -108 |
| Cn1c(C2CC2)nc2c1CCN(CC(=O)NC1CCCCNC1=O)C2 (stereo unspecified) | 3.73 |
| CCc1nccn1CC(=O)N1C[C@@H]2CC[C@H]1CN(c1ncccn1)C2 | -7.9 |
